Assay results as given in ChEMBL document CHEMBL1156686, “Xanthine oxidase-activated prodrugs of thymidine phosphorylase inhibitors” (Eur J Med Chem, 2008).
The source made the active and inactive calls. The rule behind the calls is not given here.

Columns and labels:
[1] = target: Thymidine phosphorylase (Escherichia coli K-12) (UniProt P07650); assay: Inhibition of Escherichia coli thymidine phosphorylase at 74 to 148 uM
Summary of the method: (§1)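 Recombinant E. coli TP (0.00883 U per 0.2 ml) added to start a continuous spectrophotometric assay. Mix: 0.13 mM 5-nitro-2'-deoxyuridine substrate in 0.1 M potassium phosphate, pH 7.4, 25 °C, read at 355 nm in a microplate. Initial velocity compared with the mean of at least two no-inhibitor controls. Where derived, IC50 used at least five concentrations spanning the value.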

[2] = target: Thymidine phosphorylase (Escherichia coli K-12) (UniProt P07650); assay: Inhibition of Escherichia coli thymidine phosphorylase at 103.6 to 207.2 uM; summary of the method: as §1
[3] = target: Thymidine phosphorylase (Escherichia coli K-12) (UniProt P07650); assay: Inhibition of Escherichia coli thymidine phosphorylase at 45 uM; summary of the method: as §1
[4] = target: Thymidine phosphorylase (Escherichia coli K-12) (UniProt P07650); assay: Inhibition of Escherichia coli thymidine phosphorylase at 66 uM; summary of the method: as §1
[5] = target: Thymidine phosphorylase (Escherichia coli K-12) (UniProt P07650); assay: Inhibition of Escherichia coli thymidine phosphorylase at 47.2 uM
Summary of the method: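 Recombinant E. coli TP; continuous spectrophotometric assay at 355 nm, 25 °C, 0.2 ml. Contains 0.13 mM 5-nitro-2'-deoxyuridine substrate in 0.1 M potassium phosphate pH 7.4. Reaction started with TP (0.00883 U/0.2 ml). Inhibitor added from stock. Initial velocity compared with the mean of at least two no-inhibitor controls.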

[6] = target: T1, Thymidine phosphorylase (Homo sapiens) (UniProt P19971); assay: Inhibition of human recombinant thymidine phosphorylase at 62.3 uM
T1 sequence (whole entry): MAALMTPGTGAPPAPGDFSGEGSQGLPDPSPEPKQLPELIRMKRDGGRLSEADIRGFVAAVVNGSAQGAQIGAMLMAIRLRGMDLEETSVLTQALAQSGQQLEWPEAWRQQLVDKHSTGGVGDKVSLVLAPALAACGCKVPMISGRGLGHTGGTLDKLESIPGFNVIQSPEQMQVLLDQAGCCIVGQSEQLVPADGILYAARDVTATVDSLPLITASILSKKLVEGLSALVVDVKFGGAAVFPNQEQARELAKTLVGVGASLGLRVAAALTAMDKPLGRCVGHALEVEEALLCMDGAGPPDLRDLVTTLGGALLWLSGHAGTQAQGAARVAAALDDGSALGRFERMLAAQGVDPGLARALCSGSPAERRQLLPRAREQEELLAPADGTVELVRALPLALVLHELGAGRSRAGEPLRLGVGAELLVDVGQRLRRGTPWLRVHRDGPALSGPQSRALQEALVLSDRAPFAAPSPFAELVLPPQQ
Summary of the method: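 Recombinant human TP expressed in V79 Chinese hamster cells; continuous spectrophotometric assay at 355 nm, 25 °C. Uses 0.33 mM 5-nitro-2'-deoxyuridine substrate in 0.1 M potassium phosphate pH 7.4. Reaction started by adding enzyme. Inhibition taken from initial velocity relative to the mean of at least two no-inhibitor controls.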

[7] = target: Thymidine phosphorylase (Escherichia coli K-12) (UniProt P07650); assay: Inhibition of Escherichia coli thymidine phosphorylase at 158 uM; summary of the method: as §1
[8] = target: Thymidine phosphorylase (Escherichia coli K-12) (UniProt P07650); assay: Inhibition of Escherichia coli thymidine phosphorylase at 163 uM; summary of the method: as §1
[9] = target: Thymidine phosphorylase (Escherichia coli K-12) (UniProt P07650); assay: Inhibition of Escherichia coli thymidine phosphorylase at 68.4 to 136.9 uM; summary of the method: as §1
[10] = target: Thymidine phosphorylase (Escherichia coli K-12) (UniProt P07650); assay: Inhibition of Escherichia coli thymidine phosphorylase at 106.3 to 212.6 uM; summary of the method: as §1
[11] = target: Thymidine phosphorylase (Escherichia coli K-12) (UniProt P07650); assay: Inhibition of Escherichia coli thymidine phosphorylase at 73.7 to 147.7 uM; summary of the method: as §1

Thymidine phosphorylase (Escherichia coli K-12), sequence (P07650 whole entry, looked up): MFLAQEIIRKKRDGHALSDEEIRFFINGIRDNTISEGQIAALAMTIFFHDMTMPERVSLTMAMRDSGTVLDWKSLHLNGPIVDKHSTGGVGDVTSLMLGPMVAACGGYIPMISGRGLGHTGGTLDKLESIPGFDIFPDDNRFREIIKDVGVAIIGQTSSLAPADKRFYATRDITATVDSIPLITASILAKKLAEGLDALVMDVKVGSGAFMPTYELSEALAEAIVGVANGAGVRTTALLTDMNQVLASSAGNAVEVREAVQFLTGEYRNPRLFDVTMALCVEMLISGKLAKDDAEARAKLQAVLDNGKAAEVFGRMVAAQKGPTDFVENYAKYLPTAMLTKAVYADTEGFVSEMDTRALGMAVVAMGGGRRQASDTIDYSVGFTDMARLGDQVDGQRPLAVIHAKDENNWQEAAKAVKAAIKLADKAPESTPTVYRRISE

Q: `O=c1ncc2cc[nH]c2[nH]1` was tested. Which Activity [1] did it give?
A: Its Activity is “inactive”.

Q: Which Activity [2] does the source give for `O=c1[nH]cnc2[nH]ccc12` here?
A: Its Activity is “inactive”.

Q: How did the Activity [3] turn out when `O=c1[nH]c(=S)[nH]c2[nH]ccc12` was run?
A: The Activity was “inactive”.

Q: For `Cc1nc[nH]c(=O)c1Cl`, which Activity [4] is on record?
A: Its Activity is “inactive”.

Q: How did the Activity [5] turn out when `N=C1CCCN1Cc1nc[nH]c(=O)c1Cl` was run?
A: Its Activity is “inactive”.

Q: And the Activity [6]?
A: The Activity was “inactive”.

Q: How did the Activity [7] turn out when `O=c1[nH]c(=O)c2nc[nH]c2[nH]1` was run?
A: Its Activity is “inactive”.

Q: How did the Activity [8] turn out when `O=c1nccc2[nH]ccn12` was run?
A: The Activity was “inactive”.

Q: `Nc1[nH]c(=O)ncc1Br` was tested. Which Activity [9] did it give?
A: Its Activity is “inactive”.

Q: `Nc1ncncc1Br` was tested. Which Activity [10] did it give?
A: The Activity was “inactive”.

Q: `Nc1nc[nH]c(=O)c1Br` was tested. Which Activity [11] did it give?
A: Its Activity is “inactive”.
